Test results from ChEMBL document CHEMBL4433206, “Novel Lysine-Based Thioureas as Mechanism-Based Inhibitors of Sirtuin 2 (SIRT2) with Anticancer Activity in a Colorectal Cancer Murine Model” (J Med Chem, 2019).
Active and inactive are the calls of the source. The calls are words filed in the database; no cut-off is given here.

Experiments:
HCT-116 [1] = assay: Growth inhibition of human HCT116 cells after 72 hrs by CellTiter-Blue assay; assay type: functional; conditions: HCT-116, 72 h
[2] = biological target: T1, NAD-dependent protein deacetylase sirtuin-2 (Homo sapiens, UniProt Q8IXJ6); assay: Inhibition of recombinant human N-terminal His6-tagged/SUMO-fused SIRT2 (38 to 356 residues) expressed in Escherichia coli BL21 assessed as reduction in deacetylase activity using acetylated H3K9 as substrate preincubated for 15 mins followed by substrate addition and measured after 6 mins by UV-HPLC analysis
T1 sequence (Q8IXJ6 whole entry): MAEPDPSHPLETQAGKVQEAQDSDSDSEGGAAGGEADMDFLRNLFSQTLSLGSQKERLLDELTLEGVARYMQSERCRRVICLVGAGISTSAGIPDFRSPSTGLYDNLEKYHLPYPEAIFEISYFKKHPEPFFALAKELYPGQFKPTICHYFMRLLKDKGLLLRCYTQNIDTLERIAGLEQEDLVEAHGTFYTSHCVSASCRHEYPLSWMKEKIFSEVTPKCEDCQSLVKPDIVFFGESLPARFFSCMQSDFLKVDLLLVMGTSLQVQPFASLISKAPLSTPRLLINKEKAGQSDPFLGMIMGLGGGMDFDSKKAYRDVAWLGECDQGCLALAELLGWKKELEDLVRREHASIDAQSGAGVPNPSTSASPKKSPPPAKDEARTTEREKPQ

[3] = biological target: T2, NAD-dependent protein deacetylase sirtuin-1 (Homo sapiens, UniProt Q96EB6); assay: Inhibition of human SIRT1 deacetylase activity using acetylated H3K9 as substrate preincubated for 15 mins followed by substrate addition and measured after 3 mins by UV-HPLC analysis
T2 sequence (Q96EB6 whole entry): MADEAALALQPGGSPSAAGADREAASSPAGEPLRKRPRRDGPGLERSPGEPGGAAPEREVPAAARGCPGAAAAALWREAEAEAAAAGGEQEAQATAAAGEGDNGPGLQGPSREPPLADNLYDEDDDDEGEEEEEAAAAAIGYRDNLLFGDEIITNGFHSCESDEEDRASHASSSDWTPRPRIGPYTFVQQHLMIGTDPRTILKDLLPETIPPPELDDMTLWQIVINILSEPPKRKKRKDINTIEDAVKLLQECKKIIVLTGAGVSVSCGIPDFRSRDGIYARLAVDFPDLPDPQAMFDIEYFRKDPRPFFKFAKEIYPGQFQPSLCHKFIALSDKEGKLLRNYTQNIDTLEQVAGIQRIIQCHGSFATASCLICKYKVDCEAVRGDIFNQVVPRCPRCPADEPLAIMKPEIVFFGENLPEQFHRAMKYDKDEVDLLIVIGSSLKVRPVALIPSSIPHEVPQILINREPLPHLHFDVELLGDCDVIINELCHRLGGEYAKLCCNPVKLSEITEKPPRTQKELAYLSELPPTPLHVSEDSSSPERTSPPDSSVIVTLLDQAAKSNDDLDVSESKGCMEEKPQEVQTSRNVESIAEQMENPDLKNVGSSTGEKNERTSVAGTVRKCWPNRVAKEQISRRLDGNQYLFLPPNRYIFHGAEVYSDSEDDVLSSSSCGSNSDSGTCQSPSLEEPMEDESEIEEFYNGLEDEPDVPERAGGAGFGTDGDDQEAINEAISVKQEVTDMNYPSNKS

MDA-MB-468 = assay: Growth inhibition of human MDA-MB-468 cells after 72 hrs by CellTiter-Blue assay; assay type: functional; conditions: MDA-MB-468, 72 h
MDA-MB-231 = assay: Growth inhibition of human MDA-MB-231 cells after 72 hrs by CellTiter-Blue assay; assay type: functional; conditions: MDA-MB-231, 72 h
BXPC-3 = assay: Growth inhibition of human BxPC3 cells after 72 hrs by CellTiter-Blue assay; assay type: functional; conditions: BXPC-3, 72 h
NCI-H23 = assay: Growth inhibition of human NCI-H23 cells after 72 hrs by CellTiter-Blue assay; assay type: functional; conditions: NCI-H23, 72 h
A549 = assay: Growth inhibition of human A549 cells after 72 hrs by CellTiter-Blue assay; assay type: functional; conditions: A549, 72 h
[4] = Cytotoxicity against human HME1 cells after 72 hrs by CellTiter-Blue assay; assay type: cell-based
How it was run: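 Cells were seeded per well (HCT116 1000; MDA-MB-231, MDA-MB-468, NCI-H23, A549, SW948 2000; MCF7, BxPC-3, HME1 3000) and left 20 h at 37 °C. Inhibitor was added at 1–100 μM final for 72 h at 37 °C. CellTiter-Blue was then added for 4 h, and fluorescence was read at ex 560/em 590 nm.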

HCT-116 [5] = assay: Inhibition of anchorage-independent cell growth in human HCT116 cells assessed as reduction in colony formation at >=10 uM incubated for 5 days followed by compound re-addition and measured after 9 to 11 days by nitro blue tetrazolium chloride-based soft agar colony formation assay relative to control; assay type: functional
How it was run: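 HCT116 cells were mixed at 500 cells/mL into 0.3% agar growth layer over a 0.6% agar base layer (McCoy's medium, 10% calf serum). Both layers held inhibitor at 2.5–50 μM final. Wells were run in triplicate at 37 °C. Inhibitor-containing growth layer was added again at day 5. At 9–11 days, nitro blue tetrazolium was added overnight and colonies were imaged and counted.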

[6] = biological target: T3, NAD-dependent protein deacetylase sirtuin-2 (Homo sapiens) (UniProt Q8IXJ6); assay: Inhibition of SIRT2 in human HCT116 cells assessed as increase in alpha-tubulin acetylation at 50 uM incubated for 6 hrs by DAPI staining-based laser scanning confocal microscopic analysis; assay type: cell-based
T3 sequence (whole entry): T1 sequence (Q8IXJ6 whole entry)
How it was run: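 HCT116 cells were seeded at 400 000 on poly-D-lysine-coated glass-bottom dishes and grown 24 h. Cells were treated with DMSO or inhibitor for 6 h at 37 °C, fixed in ice-cold methanol, and blocked in TBS/0.1% Triton X-100/5% BSA. They were stained with anti-acetyl α-tubulin (1:100, overnight, 4 °C), then Cy3 anti-mouse, and mounted with DAPI. Imaging was by confocal microscopy.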

HCT-116 [7] = assay: Antitumor activity against human HCT116 cells harboring KRAS G13D mutant xenografted in NSG mouse assessed as tumor growth inhibition by measuring reduction in tumor volume at 100 mg/kg, ip administered daily for 12 days and measured post-last dose relative to control; assay type: functional; conditions: HCT-116, ip, 288 h, read-out: TGI
How it was run: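 NSG mice, female and male, about 4–8 weeks old, were implanted with 1 × 10⁶ HCT116 cells on both sides of the abdomen. Tumours grew 3–5 days until visible. Compound was given ip daily for 12 days in vehicle containing 10% DMSO and 10% Kolliphor EL (dosing solution 10 mg/mL); control mice received vehicle. Tumour volume was measured daily; tumours were excised and weighed on the last day. Unpaired two-tailed t-test.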

[8] = Toxicity in NSG mouse xenografted with human HCT116 cells harboring KRAS G13D mutant assessed as body weight loss at 100 mg/kg, ip administered daily for 12 days measured during compound dosing; assay type: organism-based; conditions: in vivo, 288 h

| SMILES | GI50 (HCT-116 [1]) | IC50 [2] | IC50 [3] | GI50 (MDA-MB-468) | GI50 (MDA-MB-231) | GI50 (BXPC-3) | GI50 (NCI-H23) | GI50 (A549) | Activity [4] | growth inhibition (GI) (HCT-116 [5]) | inhibition [6] | inhibition in vivo at 100 mg/kg (HCT-116 [7]) | Activity [8] |
| --- | --- | --- | --- | --- | --- | --- | --- | --- | --- | --- | --- | --- | --- |
| CCCCCCCCCCNC(=S)NCCCC[C@H](NC(=O)OCc1ccccc1)C(=O)Nc1ccccc1 | 54.4 µM | 0.15 µM | > 200 µM | 13.4 µM | 14.8 µM | 24.3 µM | 15.6 µM | 9 µM | Non-Toxic | 100% | Active | 37% | Non-Toxic |
| CCCCCCCCNC(=S)NCCCC[C@H](NC(=O)OCc1ccccc1)C(=O)Nc1ccccc1 | 58.9 µM | 0.061 µM | 11 µM | 26.1 µM | 27.2 µM | 72.4 µM | 35.8 µM | 20.8 µM | Non-Toxic | 100% | Active | 80% | Non-Toxic |
